{"data": "Assay results collected from several papers", "target": "Receptor tyrosine-protein kinase erbB-2 (ERBB2, Homo sapiens, UniProt P04626)", "note": "Lines come from different studies, so protocols differ."}
{"SMILES": "C=CC(=O)N1CCC[C@@H](n2nc(-c3ccc(Oc4ccccc4)cc3)c3c(N)ncnc32)C1", "test": "enzyme activity, inhibitor", "setting": "1 µM", "measurement": "inhibition", "result": "100%"}
{"SMILES": "COc1c(Cl)cccc1Nc1c(-c2ccncc2OC[C@@H]2COCCO2)[nH]c2c1C(=O)NCC2", "test": "enzyme activity, inhibitor, radiometric", "setting": "1 µM", "measurement": "inhibition", "result": "> 80%"}
{"SMILES": "COc1ccc2oc(-c3ccc4nc(N)oc4c3)c/c(=N\\c3ccccc3NC(=O)CCN)c2c1", "test": "binding", "setting": "1 µM", "measurement": "remaining binding", "result": "104%"}
{"SMILES": "N#Cc1ccc(NC(=O)Nc2ccccc2)cc1", "test": "cell-free assay, competition with immobilised ligand", "setting": "25 µM", "measurement": "remaining binding", "result": "100%"}
{"SMILES": "C[C@H]1CC[C@H](n2c3cnccc3c3cnc(Nc4ccc5c(n4)CCN(C(=O)CO)C5)nc32)CC1", "test": "binding, competition with immobilised ligand", "setting": "1 µM", "measurement": "remaining binding", "result": "100%"}
{"SMILES": "CCCCC(=O)Nc1ccc(-c2ccc3ncn(CCC)c(=O)c3c2)cn1", "test": "binding, competition with immobilised ligand", "setting": "0.5 µM", "measurement": "remaining binding", "result": "97%"}
{"SMILES": "C1=C/COCc2cc(ccc2OCCN2CCCC2)Nc2nccc(n2)-c2cccc(c2)COC/1", "test": "binding", "setting": "0.1 µM", "measurement": "remaining binding", "result": "100%"}
{"SMILES": "C#Cc1cnc(Nc2ccnc(CO)c2)nc1Nc1ccccc1S(C)(=O)=NC#N (stereo not shown)", "test": "cell-free assay", "setting": "1 µM", "measurement": "remaining signal", "result": "86%"}
{"SMILES": "Cc1ccc(NC(=O)c2ccnc(C(F)(F)F)c2)cc1-c1cc(OCCO)nc(N2CCOCC2)c1", "test": "binding, competition with immobilised ligand", "setting": "1 µM", "measurement": "remaining binding", "result": "72%"}
{"SMILES": "CO[C@@H]1[C@H](N(C)C(=O)c2ccccc2)C[C@H]2O[C@]1(C)n1c3ccccc3c3c4c(c5c6ccccc6n2c5c31)C(=O)NC4", "test": "enzyme activity, inhibitor", "setting": "1 µM", "measurement": "inhibition", "result": "0%"}
